Measurements published in paper PMC5784828 (Biochemical and biophysical research communications, 2018).

System: MDA-MB-231 cells
Assay: Scratch cell migration assay
Format: cell-based
Conditions: 1 μM, MDA-MB-231, 18 hr
In short: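 MDA-MB-231 cells were grown at 37°C, 5% CO2, in high-glucose DMEM with 10% FBS, L-glutamine, penicillin/streptomycin and 15 mM HEPES. A scratch was made in a confluent monolayer, then test compound or 1% DMSO (solvent control) was added in normal growth medium. The same scratch area was photographed at 0 and 18–24 hr. Duplicate or single wells; four independent experiments; images representative.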

Compound: CN(C)Cc1cccc(N/C(=C2\C(=O)Nc3cc(C(N)=O)ccc32)c2ccccc2)c1 [BIX02188]
- Effect on scratch healing (cell migration): showed inhibition of scratch healing
